# EBI2 block: blocks human EBI2 receptor beta-arrestin signaling; EBI2 beta-arrestin recruitment, luminescence, 7a,25-OHC stimulated; inhibition, % at 5 µM; 360,000 tested, 0.81% active; AID 651636; in the data active means inhibition above about 38%;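 further: enzyme fragment complementation signal reports receptor beta-arrestin coupling in cells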
# HTR2A ag: activates the mouse 5-HT2A serotonin receptor | activation, % at 7.6 µM | CHO-K1 mHTR2A beta-arrestin complementation, luminescence; percent of 30 µM serotonin response | 360,000 tested, 0.66% active | P35363 | AID 624169;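 active means activation above a run cutoff, the mean activation of all tested compounds plus 3 SD, cut at about 14% in these data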
# APJ ag: activates the human apelin receptor APJ; P35414; activation, % at 20 µM; 330,000 tested, 0.11% active; CHO-K1 APJ PathHunter beta-arrestin, luminescence; 0% DMSO wells, 100% apelin;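 active means activation more than six SD over the plate average, tested at 20 µM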
# Target sequence (P35414 whole entry, looked up): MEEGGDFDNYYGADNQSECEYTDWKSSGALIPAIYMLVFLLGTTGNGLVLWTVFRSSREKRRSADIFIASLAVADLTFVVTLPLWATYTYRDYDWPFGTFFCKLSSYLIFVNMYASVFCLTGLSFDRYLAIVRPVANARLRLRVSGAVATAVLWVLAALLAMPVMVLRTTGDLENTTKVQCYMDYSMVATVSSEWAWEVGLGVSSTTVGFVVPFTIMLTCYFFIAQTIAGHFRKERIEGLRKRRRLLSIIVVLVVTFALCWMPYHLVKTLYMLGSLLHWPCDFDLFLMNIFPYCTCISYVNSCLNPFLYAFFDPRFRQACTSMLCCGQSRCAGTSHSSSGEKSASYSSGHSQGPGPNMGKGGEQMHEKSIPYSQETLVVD
#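 Material: engineered CHO-K1 APJ arrestin reporter cells; amount: 1000 CHO-K1 reporter cells seeded per well; incubation: compound stimulation 90 min at 25 °C, detection 60 min; signal: luminescent beta-gal fragment complementation, chemiluminescent substrate; read-out basis: APJ agonist activity; controls: DMSO-only wells as negative, 10 nM Apelin-13 as positive control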
# CXCR6 block: inhibitors of human CXCR6 receptor | CHO-K1 PathHunter CXCR6 beta-arrestin, luminescence | inhibition, % at 20 µM | 360,000 tested, 0.36% active | AID 602244; in the data active means inhibition above about 34%, passing the limit was not always enough;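 further: antagonist mode with CXCL16 agonist at 10 nM final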
# CCR6 antag: CCR6 (human) receptor antagonism; 340,000 tested, 0.49% active; P51684; AID 493098; CHO-K1 CCR6 PathHunter beta-arrestin, luminescence, CCL20-stimulated; inhibition, % at 20 µM;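 active means compounds whose inhibition of the agonist-driven luminescence signal at 20 µM reaches about 50%, limit read from the data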;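 further: cells stimulated with CCL20 at 14 nM final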
# APJ antag: blocks the human apelin receptor APJ; CHO-K1 APJ beta-arrestin complementation, luminescence; 330,000 tested, 0.32% active; inhibition, % at 20 µM; P35414;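 active means inhibition above about 40% at 20 µM, limit read from the data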;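 further: cells challenged with 10 nM apelin-13 agonist together with compound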
# Numbers stand for hits; 0 = inactive; - = not tested or not shown. An excerpt weighted towards active compounds, which were near 2.1% of everything screened.
SMILES,EBI2 block,HTR2A ag,APJ ag,CXCR6 block,CCR6 antag,APJ antag
C/C(CCC12CC3CC(CC(C3)C1)C2)=N\NC(N)=S,0,0,0,0,57.1,0
COc1ccc(NC(=O)COC(=O)CCc2cc(OC)c(OC)c(OC)c2)c([N+](=O)[O-])c1,0,0,0,0,0,0
COc1cc2c(cc1OC)CN(C(=O)c1ccc3[nH]c(C)c(C)c3c1)CC2,0,0,0,0,0,0
CCOC(=O)c1c(S(=O)(=O)NCC(=O)Nc2cc(C)ccn2)c(C)n(C)c1C,0,0,0,0,0,0
CN(C)C(CNc1ccc(C(F)(F)F)cn1)c1ccccc1 (centres undefined),0,0,0,0,62.9,0
S=C(Nc1ccccc1)Nc1cc(Cl)ccc1Oc1ccccc1,0,0,0,0,92.8,0
O=C(O)c1cccc2c1/C(=N/Nc1ccc([N+](=O)[O-])cc1[N+](=O)[O-])c1ccccc1-2,0,0,0,0,53,0
COc1ccc(-c2csc(N3C(=N)SCC3=O)n2)cc1,0,0,0,0,55.8,0
CCOC(=O)C1CCCN(/C=C2\SC(=S)N(CC)C2=O)C1 (centres undefined),0,0,0,0,0,0
CN(C)c1ccc(N=Nc2nccs2)cc1,0,0,-,51.2,-,-
COc1ccc(-c2nc(CS(=O)CC(=O)NCCCN3CCCC3)c(C)o2)cc1OC (centres undefined),0,0,0,0,0,0
COc1ccc2[nH]c(C(=O)N3CCCN(Cc4ccc(F)cc4)CC3)cc2c1,0,0,0,0,0,0
COc1cc(/C=N/N=C2/C(=O)Nc3ccccc32)ccc1O,0,0,0,0,55.9,0
COc1cccc(/C=N/Nc2ccc([N+](=O)[O-])cc2)c1O,0,0,0,0,0,0
CC(C)N=c1cc2n(-c3ccc(Cl)cc3)c3ccccc3nc-2cc1Nc1ccc(Cl)cc1,0,0,0,45.5,0,67.0
COc1ccc2cc([C@H](C)C(=O)O)ccc2c1,0,41,0,0,0,0
C=C(C)C(=O)Oc1ccc(N=Nc2ccc(C)cc2)ccc1=O,0,0,-,65,92,-
COc1ccc(NC(=O)C23CCC(C)(C(=O)O2)C3(C)C)cc1 (centres undefined),0,0,0,0,0,0
COc1cc(/C=C2/S/C(=N/S(=O)(=O)Cc3ccccc3)NC2=O)c([N+](=O)[O-])cc1OC,0,0,0,0,0,0
CCOc1ccc(NC(=S)/C(=C(\[O-])c2ccc(C)c([N+](=O)[O-])c2)[n+]2ccccc2)cc1,0,0,0,0,0,0
Cc1ccnc(N2C(=O)c3cccc4c([N+](=O)[O-])ccc(c34)C2=O)c1,0,0,0,42,0,0
CN(C)c1ccc(N2C(=NC(=O)C3CCCO3)SC3CS(=O)(=O)CC32)cc1 (centres undefined),0,0,0,0,0,0
NC[C@H](Cc1ccccc1)NCCCCC1CCCCC1,0,0,0,0,0,0
COc1cc(/C=C2\CC/C(=C\c3cc(OC)c(O)c(OC)c3)C2=O)cc(OC)c1O,0,0,0,42,55,0
CCOc1ccc(N2C(=O)CC(N(CCc3ccccc3)C(=O)/C=C/C(=O)O)C2=O)cc1 (centres undefined),0,0,0,0,0,0
SMILES,EBI2 block,HTR2A ag,APJ ag,CXCR6 block,CCR6 antag,APJ antag
CCCN(CC(=O)Nc1ccccc1C)C(=O)c1cccc(S(=O)(=O)N2CCN(c3ccccc3)CC2)c1,0,0,0,0,0,0
C[C@H](CO)N1C[C@H](C)[C@@H](CN(C)C(=O)Nc2ccccc2)Oc2ccc(NS(=O)(=O)c3ccccc3)cc2C1=O,0,0,0,0,0,0
Cc1nc2scc(C)n2c(=O)c1S(=O)(=O)N1CCN(c2ccccn2)CC1,0,0,0,0,0,0
COC(=O)C1CN(S(=O)(=O)c2ccc(C)cc2)CCN1S(=O)(=O)c1ccc(C)cc1 (centres undefined),55,0,0,0,0,0
CCC(=O)N1CCCc2cc(S(=O)(=O)N3CCN(c4ncccn4)CC3)ccc21,0,21,0,0,0,0
C/C(=N/Nc1ccc(C(=O)c2c(C)cc3ccccn23)cc1[N+](=O)[O-])c1ccc(O)cc1,0,0,-,37,0,-
CC1=NN(c2ccc(Br)cc2)C(=O)/C1=C/c1cccs1,57,0,0,0,0,0
CC(=O)Nc1ccc(S(=O)(=O)N(C#N)c2nc(N(C)C)nc(N(C)C)n2)cc1,0,0,0,0,0,0
Cc1ccc(S(=O)(=O)c2nc(S(C)(=O)=O)sc2N2CC(C)OC(C)C2)cc1 (centres undefined),0,0,0,0,0,0
COc1ccc(-c2nnc(NC(=O)c3ccc(S(=O)(=O)N(C)CC4CCCO4)cc3)o2)c(OC)c1 (centres undefined),0,0,0,0,0,0

# High-throughput results from PubChem.
